Key:
Mus musculus [1] = test: Compound was evaluated for the inhibition of Locomotion-Screen falloff test, at dose (mg/Kg) = 100; 31-59%; assay type: functional
Procedure, shortened: (§1)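 Unfasted male Swiss–Webster mice, 20–30 g, nine per dose in three groups of three, received 10, 30 or 100 mg/kg ip as parent compound in 0.2% methocel, 1 h before testing; controls got methocel. Screen test: percent of mice falling from a screen inverted 180° during 60 s. Then locomotion was read by actophotometer over 1 h as percent inhibition versus vehicle. Graded bands: 60–100% = A.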

Mus musculus [2] = test: Compound was evaluated for the inhibition of Locomotion-Screen falloff test, at dose (mg/Kg) = 10; 31-59%; assay type: functional; procedure, shortened: as §1
Mus musculus [3] = test: Compound was evaluated for the inhibition of Locomotion-Screen falloff test, at dose (mg/Kg) = 30; 60-100%; assay type: functional; procedure, shortened: as §1
Mus musculus [4] = organism: Mus musculus; test: Central nervous system depressant activity; assay type: functional
Procedure, shortened: (§2)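 Male albino Webster mice, 20–26 g, groups of five, given ip doses of 250, 125, 63 mg/kg and lower until no effect was seen. Doses were calculated as active component and given in 0.9% saline or 100% propylene glycol. Observers scored motor activity, ataxia, depression, reflexes, posture, muscle tone and responses to noise, touch, restraint and transfer over 15–60 min. Survivors were held 24 h for a provisional acute toxicity level.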

Rattus norvegicus = test: Evaluated for anticonvulsant activity to protect all rats tested, when administered subcutaneously; assay type: functional
Mus musculus [5] = test: Compound was evaluated for the inhibition of Locomotion-Screen falloff test by ip route; assay type: functional; procedure, shortened: as §1
Mus musculus [6] = test: Compound was evaluated for the inhibition of Locomotion-Screen falloff test, at dose (mg/Kg) = 10; 60-100%; assay type: functional; procedure, shortened: as §1
Mus musculus [7] = test: Compound was evaluated for the inhibition of Locomotion-Screen falloff test, at dose (mg/Kg) = 100; 60-100%; assay type: functional; procedure, shortened: as §1
Mus musculus [8] = test: Compound was evaluated for the inhibition of Locomotion-Screen falloff test, at dose (mg/Kg) = 10; 0-30%; assay type: functional; procedure, shortened: as §1
Mus musculus [9] = test: Compound was evaluated for the inhibition of Locomotion-Screen falloff test, at dose (mg/Kg) = 30; 31-59%; assay type: functional; procedure, shortened: as §1
Mus musculus [10] = test: Compound was evaluated for the inhibition of Locomotion-Screen falloff test, at dose (mg/Kg) = 30; 0-30%; assay type: functional; procedure, shortened: as §1
Mus musculus [11] = test: Compound was evaluated for the inhibition of Locomotion-Screen falloff test, at dose (mg/Kg) = 10; assay type: functional
Procedure, shortened: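 Swiss-Webster male mice (20–30 g, unfasted), 9 per dose in three groups of three; 10 mg/kg ip in 0.2% methocel, dosed as parent compound, 1 h before testing; methocel-injected controls. Inverted wire screen (180° rotation, 60 s) scored as percent falling off. Then actophotometer counts over 1 h give percent inhibition versus vehicle; graded A = 60–100%.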

Mus musculus [12] = test: Compound was evaluated for central nervous system depressant activity at 250 mg/kg; c=Quiet at 250 mg/kg; assay type: functional, organism-based; procedure, shortened: as §2

CCc1nn(C)c(N)c1C(=O)c1ccccc1
Inhibition (Mus musculus [1]): 31% | Inhibition (Mus musculus [2]): 31% | Inhibition (Mus musculus [3]): 60% | Activity (Mus musculus [4]): 16 mg/kg | Activity (Rattus norvegicus): 250 mg/kg

CSc1ccc2c(c1)N(CCC1CCCCN1C)c1ccccc1S2 (configuration not stated) [THIORIDAZINE]
ED50 (Mus musculus [5]): 2.9 mg/kg | Inhibition (Mus musculus [6]): 60%

Cn1nc(-c2ccccc2)c(C(=O)c2ccccc2Cl)c1N
Activity (Mus musculus [4]): 250 mg/kg

CCCn1nc(C)c(C(=O)c2cccc(OC)c2Cl)c1N
Activity (Mus musculus [4]): 16 mg/kg | Activity (Rattus norvegicus): 63 mg/kg

Cc1nn(C)c(N)c1C(=O)c1ccccc1
Inhibition (Mus musculus [7]): 60% | Inhibition (Mus musculus [8]): 0% | Activity (Mus musculus [4]): 63 mg/kg | Activity (Rattus norvegicus): 500 mg/kg | Inhibition (Mus musculus [9]): 31%

Cc1nn(C)c(N)c1C(=O)c1ccccc1C(F)(F)F
Inhibition (Mus musculus [7]): 60% | Inhibition (Mus musculus [8]): 0% | Activity (Mus musculus [4]): 125 mg/kg | Activity (Rattus norvegicus): 250 mg/kg | Inhibition (Mus musculus [9]): 31%

Cc1ccccc1C(=O)c1c(C)nn(C)c1N
Inhibition (Mus musculus [7]): 60% | Inhibition (Mus musculus [2]): 31% | Activity (Mus musculus [4]): 32 mg/kg | Activity (Rattus norvegicus): 125 mg/kg | Inhibition (Mus musculus [10]): 0%

CCCn1nc(C)c(C(=O)c2ccccc2OC)c1N
Activity (Mus musculus [4]): 16 mg/kg | Activity (Rattus norvegicus): 125 mg/kg

CCCn1nc(C)c(C(=O)c2ccccc2C)c1N
Activity (Mus musculus [4]): 16 mg/kg | Activity (Rattus norvegicus): 63 mg/kg

CCCn1nc(C)c(C(=O)c2ccccc2Cl)c1N
Activity (Mus musculus [4]): 8 mg/kg | Activity (Rattus norvegicus): 32 mg/kg

O=c1[nH]c2ccccc2n1C1CCN(CCCC(c2ccc(F)cc2)c2ccc(F)cc2)CC1 [PIMOZIDE]
ED50 (Mus musculus [11]): 5.9 mg/kg | Inhibition (Mus musculus [6]): 60%

CCCCn1nc(C)c(C(=O)c2ccccc2Cl)c1N
Activity (Mus musculus [4]): 8 mg/kg | Activity (Rattus norvegicus): 125 mg/kg

Cc1nn(C(C)C)c(N)c1C(=O)c1ccccc1Cl
Activity (Mus musculus [4]): 63 mg/kg | Activity (Rattus norvegicus): 500 mg/kg

CCCn1nc(C)c(C(=O)c2ccccc2Br)c1N
Activity (Mus musculus [4]): 8 mg/kg | Activity (Rattus norvegicus): 32 mg/kg

CCCCn1nc(C)c(C(=O)c2cccc(Cl)c2)c1N
Activity (Mus musculus [4]): 32 mg/kg | Activity (Rattus norvegicus): 500 mg/kg

CCc1nn(C)c(N)c1C(=O)c1ccccc1Cl
Activity (Mus musculus [4]): 63 mg/kg | Activity (Rattus norvegicus): 500 mg/kg

Cc1nn(C2CCCCC2)c(N)c1C(=O)c1ccccc1Cl
Activity (Mus musculus [12]): Quiet at 250mg/kg

CCCn1nc(C)c(C(=O)c2cccs2)c1N
Activity (Mus musculus [4]): 250 mg/kg | Activity (Rattus norvegicus): 125 mg/kg

Cc1nn(C)c(N)c1C(=O)c1cccc(C(F)(F)F)c1
Inhibition (Mus musculus [1]): 31% | Inhibition (Mus musculus [8]): 0% | Activity (Mus musculus [4]): 4 mg/kg | Activity (Rattus norvegicus): 125 mg/kg | Inhibition (Mus musculus [10]): 0%

Cc1nn(C)c(N)c1C(=O)c1cccs1
Inhibition (Mus musculus [7]): 60% | Inhibition (Mus musculus [8]): 0% | Inhibition (Mus musculus [3]): 60% | ED50 (Mus musculus [5]): 34.2 mg/kg | Activity (Mus musculus [4]): 8 mg/kg

Cc1nn(C)c(N)c1C(=O)c1ccsc1
Activity (Mus musculus [4]): 16 mg/kg

CCCn1nc(C)c(C(=O)c2ccccc2C(F)(F)F)c1N
Activity (Mus musculus [4]): 8 mg/kg | Activity (Rattus norvegicus): 63 mg/kg

CC(C)c1nn(C)c(N)c1C(=O)c1ccccc1Cl
Activity (Mus musculus [4]): 63 mg/kg

CCCCc1nn(C)c(N)c1C(=O)c1ccccc1Cl
Activity (Rattus norvegicus): 125 mg/kg

Cc1nn(C)c(N)c1C(=O)c1ccccc1Br
Inhibition (Mus musculus [1]): 31% | Inhibition (Mus musculus [2]): 31% | Activity (Mus musculus [4]): 63 mg/kg | Activity (Rattus norvegicus): 125 mg/kg | Inhibition (Mus musculus [10]): 0%

Cc1nn(C)c(N)c1C(=O)c1ccccc1Cl
Inhibition (Mus musculus [7]): 60% | Inhibition (Mus musculus [8]): 0% | Activity (Mus musculus [4]): 63 mg/kg | Activity (Rattus norvegicus): 125 mg/kg | Inhibition (Mus musculus [10]): 0%

Cc1nn(-c2ccccc2)c(N)c1C(=O)c1ccccc1Cl
Activity (Mus musculus [4]): 250 mg/kg

CCc1nn(C)c(N)c1C(=O)c1ccccc1F
Inhibition (Mus musculus [1]): 31% | Inhibition (Mus musculus [8]): 0% | Activity (Mus musculus [4]): 32 mg/kg | Activity (Rattus norvegicus): 250 mg/kg | Inhibition (Mus musculus [10]): 0%

COc1ccccc1C(=O)c1c(C)nn(C)c1N
Inhibition (Mus musculus [1]): 31% | Inhibition (Mus musculus [8]): 0% | Activity (Mus musculus [4]): 32 mg/kg | Activity (Rattus norvegicus): 125 mg/kg | Inhibition (Mus musculus [9]): 31%

CCn1nc(C)c(C(=O)c2ccccc2Cl)c1N
Activity (Mus musculus [4]): 32 mg/kg | Activity (Rattus norvegicus): 16 mg/kg

Cc1nn(C)c(N)c1C(=O)c1cccc(Cl)c1
Inhibition (Mus musculus [1]): 31% | Inhibition (Mus musculus [8]): 0% | Activity (Mus musculus [4]): 125 mg/kg | Activity (Rattus norvegicus): 63 mg/kg | Inhibition (Mus musculus [10]): 0%

COc1cccc(C(=O)c2c(C)nn(C)c2N)c1Cl
Activity (Mus musculus [4]): 32 mg/kg | Activity (Rattus norvegicus): 250 mg/kg

CCCn1nc(C)c(C(=O)c2ccc(Cl)cc2)c1N
Activity (Mus musculus [4]): 16 mg/kg | Activity (Rattus norvegicus): 32 mg/kg

Cc1nn(C)c(N)c1C(=O)c1ccccc1F
Inhibition (Mus musculus [3]): 60% | ED50 (Mus musculus [5]): 9.4 mg/kg | Activity (Mus musculus [4]): 32 mg/kg | Activity (Rattus norvegicus): 250 mg/kg | Inhibition (Mus musculus [6]): 60%

Cc1nn(C)c(N)c1C(=O)c1ccc(Cl)cc1
Inhibition (Mus musculus [7]): 60% | Inhibition (Mus musculus [8]): 0% | Activity (Mus musculus [4]): 125 mg/kg | Activity (Rattus norvegicus): 125 mg/kg | Inhibition (Mus musculus [10]): 0%

CCCc1nn(C)c(N)c1C(=O)c1ccccc1Cl
Activity (Mus musculus [4]): 32 mg/kg | Activity (Rattus norvegicus): 125 mg/kg

CCc1nn(C)c(N)c1C(=O)c1cccc(F)c1
Activity (Mus musculus [4]): 63 mg/kg | Activity (Rattus norvegicus): 500 mg/kg
